Assay outcomes (PubChem)
S100A4 MyoIIA – blocks human S100A4 binding to myosin IIA peptide. P26447. S100A4/TAMRA-MyoIIA peptide fluorescence polarization. inhibition, % at 10.7 µM. actives 0.14% (n = 360,000);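 active means mean inhibition of at least 70% across replicates, with every replicate also reaching that level; inconclusive means mean inhibition reaches 70% but some replicates fall short; inactive means mean inhibition below 70%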
Target sequence (P26447 whole entry, looked up): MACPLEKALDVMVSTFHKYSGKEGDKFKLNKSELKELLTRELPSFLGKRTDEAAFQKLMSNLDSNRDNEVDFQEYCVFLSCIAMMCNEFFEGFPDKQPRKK
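Test system: S100A4 monomer protein; Medium: HEPES pH 7.2 with CaCl2, KCl, NaCl, DTT, Triton; Probe or stimulus: TAMRA-labelled myosin IIA heavy-chain peptide probe, 5 nM; Doses: one dose per compound; Times: polarization read 5 min after assay mix addition, stable 5–60 min; Benchmarks: neutral control DMSO, positive control TFP.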
miR122 inh – blocks miR-122 activity in Huh7 sensor cells; Huh7 miR-122 Renilla luciferase sensor, 48 h; neutral wells = 0, positive control = 100; activation (reporter increase), % at 12.5 µM; actives 0.3% (n = 340,000);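 active means mean replicate activation score at least 90 and every replicate individually at or above 90; inconclusive means only one of the two criteria met; inactive means neither criterion met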;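 further: higher luciferase means less miR-122 activity so hits act as miR-122 inhibitors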
FGF22 binding – FGF22 (human) thermal shift binding | activity (Tm shift, normalised), % at 9.99 µM | actives 1.5% (n = 340,000) | recombinant FGF22 thermal shift, SYPRO orange fluorescence; percent of sucrose octasulfate shift, DMSO zero;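 active means mean Tm shift, scaled 0 neutral to 100 positive control, at about 1.3% or above, every replicate too, limit read from the data; inconclusive means no clear call, values can overlap the other calls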
Target sequence (Q9HCT0 whole entry, looked up): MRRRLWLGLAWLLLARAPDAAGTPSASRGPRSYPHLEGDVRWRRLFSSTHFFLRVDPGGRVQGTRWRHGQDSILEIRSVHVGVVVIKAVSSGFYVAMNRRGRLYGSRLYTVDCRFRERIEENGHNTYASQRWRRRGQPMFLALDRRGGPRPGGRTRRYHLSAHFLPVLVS
SIRT5 inh – inhibitors of human sirtuin-5 desuccinylase. inhibition, % at 15 µM. Purified SirT5, succinyl-peptide AMC, trypsin-coupled fluorescence. actives 1.1% (n = 330,000). Q9NXA8; in the data active means inhibition above about 15%; inconclusive means no clear call, values can overlap the other calls
Target sequence (Q9NXA8 whole entry, looked up): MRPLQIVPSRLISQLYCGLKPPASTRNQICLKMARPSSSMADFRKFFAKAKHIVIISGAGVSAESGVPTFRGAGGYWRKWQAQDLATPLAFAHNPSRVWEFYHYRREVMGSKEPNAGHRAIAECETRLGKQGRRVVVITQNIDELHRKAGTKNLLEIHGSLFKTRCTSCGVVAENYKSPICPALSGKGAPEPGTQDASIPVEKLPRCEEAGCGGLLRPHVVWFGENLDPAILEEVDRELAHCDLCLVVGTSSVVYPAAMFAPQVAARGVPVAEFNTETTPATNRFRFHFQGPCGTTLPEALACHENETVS
E-sel inducer – induces E-selectin expression in human endothelial cells | activation, % at 7.58 µM | HUVEC E-selectin immunofluorescence imaging; normalized: neutral wells 0, TNF-alpha wells 100 | AID 686992 | actives 0.37% (n = 260,000);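 active means mean E-selectin-positive cell signal at least 10% of the positive control, reached in at least 60% of replicates, without over 20% cell loss; inconclusive means no rule given, readout overlaps actives, possibly toxicity-flagged; inactive means the rest, including those meeting only one limit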
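Test system – human umbilical vein endothelial cells (HUVEC), E-selectin induction · Input – 3,000 HUVEC seeded per well · Buffer or medium – EGM-2, gelatin · Compound dosing – single-point compound dose · Detection – immunofluorescence imaging · Measure – percent E-selectin-positive cells · Controls – TNF-alpha high, DMSO low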
* hit, by the source's call; u = inconclusive; x = no result shown; [ ] = dose if it differs, or a comment. Sampled rows, rich in hits. Any-hit rate of the full collection: about 2.5%.

SMILES	S100A4 MyoIIA	miR122 inh	FGF22 binding	SIRT5 inh	E-sel inducer
CCCC(=O)Nc1ccc2c(c1)C(=O)NC2=O	14	-3	0	-11	0
O=C(NC1CCCCC1)c1ccc(S(=O)(=O)c2ccccc2)cc1	-3	-4	0	40*	x
Cc1ccccc1-c1ccc(CN2C(C(C)C)C(=O)N(Cc3cn(CCC4OCCO4)nn3)CCS2(=O)=O)cc1 (stereo not given)	-2	-8	0	4	0
COc1ccc2c3c([nH]c2c1)[C@H](CO)N(S(C)(=O)=O)CC31CCN(Cc2ccccc2)CC1	x	x	0	x	0
O=C(O)c1ccc(-n2[nH]c3c(c2=O)CCCC3)cc1	0	1	43*	0	-1
CC(=O)N1c2ccc(S(=O)(=O)NCC3CCC(C(=O)NC4CCC(C)CC4)CC3)cc2CC1C (stereo not given)	2	-11	0	-3	x
COc1ccc(-c2cccc(NC(=O)c3ccco3)c2)nn1	35	x	0	-5	x
Cc1ccc(S(=O)(=O)NCC(=O)OCC(=O)NCc2ccc3c(c2)OCO3)cc1	-4	-4	0	1	2
CC(=O)Nc1ccc(NC(=O)C(C)n2nc(C)c([N+](=O)[O-])c2C)cc1 (stereo not given)	-7	8	0	28*	-1
COc1cc(NC(=O)c2cccc([N+](=O)[O-])c2)ccc1NC(=O)c1ccco1	-10	x	44*	1	x
CC(C)NC(=O)N(C)C[C@H]1Oc2cc(C#CC(C)(C)O)ccc2S(=O)(=O)N([C@H](C)CO)C[C@H]1C	-7	11[16.7 µM]	0	-3	0
COc1cc(CC(=O)N(CC(C)C)C2CCS(=O)(=O)C2)cc(OC)c1OC (stereo not given)	0	2	43*	x	0
CC(C)CC(=O)N1CCN(S(=O)(=O)c2ccc(Cl)cc2)CC1	4	x	43*	-3	2
CCc1c(C)sc2nc3c(C(=O)N4CCOCC4)cc(C(=O)c4ccccc4O)cn3c(=O)c12	1	8	43*	1	x
CCN(CC(=O)Nc1ccccc1OC)CC(=O)Nc1sccc1C#N	0	1	0	15*	0
O=C(N[C@H]1CC[C@H](CCn2cc(-c3ccccn3)nn2)O[C@@H]1CO)c1ccccc1	-1	x	0	1	-1
COc1ccc(-c2c(-c3ccc(O)cc3O)n[nH]c2C(F)(F)F)cc1	-4	-6	0	-1	0
Oc1ccccc1-c1nnc(SCCN2CCOCC2)n1Cc1ccccc1	x	241*	x	x	x
CO[C@H]1CN(C)C(=O)c2ccc(NC(=O)C3CCCC3)cc2OC[C@H](C)N(CCC(F)(F)F)C[C@@H]1C	-12	x	0	5	0
C[C@@H]1CN([C@@H](C)CO)C(=O)c2cc(NS(C)(=O)=O)ccc2O[C@H]1CN(C)S(=O)(=O)c1ccc(Cl)cc1	x	2[16.7 µM]	x	x	2
CC(C)Cc1nn2c(N)c(/C=C3\C=Nc4ccccc43)c(=O)nc2s1	14	x	1.5*	1	x
COc1ccc(NC(=O)CCn2c(=S)[nH]c3ccccc3c2=O)cc1	-4	x	0	-8	x
CN(C)CCNC(=O)c1cccc(S(=O)(=O)Nc2ccccc2F)c1	1	x	0	30*	x
C[C@@H]1CCCCO[C@H](CN(C)Cc2ccc(C(F)(F)F)cc2)[C@@H](C)CN([C@@H](C)CO)C(=O)c2cc(NS(=O)(=O)c3cccs3)ccc2O1	-15	-9[16.7 µM]	-1	17*	0
Cc1ccc(S(=O)(=O)Nc2ccc3c(c2)CC(=O)N([C@H](C)CO)C[C@H](C)[C@@H](CN(C)Cc2ccncc2)O3)cc1	-5	-1[16.7 µM]	0	-1	2
SMILES	S100A4 MyoIIA	miR122 inh	FGF22 binding	SIRT5 inh	E-sel inducer
CCNC(=O)c1cc2c(c(-c3cccc(-c4cccc(F)c4)c3)n1)[C@H](CCO)N([S@@](=O)C(C)(C)C)C2	-5	x	-1	3	0
CCOC(=O)CC1C(=O)NCCN1C1CCCC1 (stereo not given)	2	x	0	20*	1
O=C1Nc2ccc(S(=O)(=O)NCCC3=CCCCC3)c3cccc1c23	x	117*	x	x	x
C[C@H]1CN([C@@H](C)CO)C(=O)Cc2cc(NC(=O)Cn3cnnn3)ccc2O[C@H]1CN(C)C(=O)Nc1ccc(C(F)(F)F)cc1	-2	0[16.7 µM]	0	-3	-7
CCCCCN(C(=O)CCC(=O)OCC(=O)c1ccc(CCC)cc1)c1c(N)n(CCCC)c(=O)[nH]c1=O	0	-1	0	30*	2
CN1CCN(C(=O)C[C@@H]2C[C@@H]3c4cc(NC(=O)Nc5ccc(F)cc5)ccc4O[C@@H]3[C@H](CO)O2)CC1	1	4[16.7 µM]	-1	2	-1
CCCNC(=O)C(Cc1ccccc1)NC(=O)c1ccccc1 (stereo not given)	-3	1	0	x	0
COc1ccc(NS(=O)(=O)c2cc(NC(=O)c3ccc(=O)[nH]n3)ccc2C)cc1	-4	166*	0	-2	x
O=S(=O)(c1ccc(Cl)cc1Cl)n1ccc2cccnc21	-2	13	43*	8	-1
COc1ccc2c3c([nH]c2c1)[C@H](CO)N(C(=O)c1cccc(F)c1)CC31CN(C(=O)c2cccc(F)c2)C1	2	x	0	-2	-1
C[C@H]1CN([C@@H](C)CO)C(=O)c2cc(NC(=O)CCCCCC(=O)Nc3ccccc3N)ccc2O[C@H]1CN(C)Cc1ccc(Cl)c(Cl)c1	17	-9[16.7 µM]	0	21*	6
N=C1/C(=C\c2ccc(OC(=O)c3ccco3)cc2)C(=O)N=C2SC=NN12	4	x	44*	-1	x
C[C@@H]1CN([C@@H](C)CO)S(=O)(=O)c2ccc(C3=CCCCC3)cc2O[C@@H]1CN(C)C(=O)Cc1ccccc1	-16	12[16.7 µM]	-1	18*	0
COc1ccc(S(=O)(=O)N(C)C[C@H]2Oc3ccc(N(C)C)cc3C(=O)N([C@H](C)CO)C[C@H]2C)cc1	1	26[16.7 µM]	-1	0	x
Cc1ccc(C)c(S(=O)(=O)N2CCN(C(=O)c3ccc(N4CCCC4)c([N+](=O)[O-])c3)CC2)c1	-1	-5	0	-1	0
Cc1cc(=O)n(C)c(=O)n1CCCCOc1cccc([N+](=O)[O-])c1	0	-5	44*	9	x
CSc1ccccc1NC(=O)COC(=O)Cc1cccs1	-1	x	43*	3	1
Nc1cc(C(=O)OCC(=O)N2CCOCC2)ccc1Cl	3	0	-1	1	0
COc1ccc2c3c(n(C)c2c1)[C@@H](CO)N(C(=O)Nc1ccc(F)cc1)CC31CN(C(=O)Nc2c(C)noc2C)C1	0	x	0	-3	0
O=C(Nc1ccon1)c1cc(-c2ccccc2)nc2ccccc12	x	5	x	x	x
CN1CCN(C2CCN(Cc3ccc(O)c4ncccc34)CC2)CC1	-1	x	44*	1	0
C[C@@H]1CN([C@H](C)CO)C(=O)c2cc(NS(=O)(=O)c3ccccc3)ccc2O[C@@H](C)CCCCO[C@@H]1CN(C)S(C)(=O)=O	3	9[16.7 µM]	-1	3	0
COc1cc(C(=O)Nc2nnc(SC)s2)c([N+](=O)[O-])cc1OC	-6	x	44*	-4	x
COCC(=O)Nc1ccc2c(c1)OC[C@H](C)N(CC1CC1)C[C@@H](C)[C@@H](OC)CN(C)C2=O	7	x	0	20*	0
